High-throughput results: PubChem BioAssay, several laboratories
Mdm2 MdmX PPI: inhibitors of human Mdm2-MdmX association, primary screen, cell-based, luminescence, split luciferase, SaOS-2, uHTS; Protein Mdm4 (Homo sapiens) + E3 ubiquitin-protein ligase Mdm2 (Homo sapiens), …; SaOS-2 split-luciferase Mdm2/MdmX complementation; inhibition, % at 8 µM; 3% of 330,000 active; AID 485346, 2010;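 active = inhibition of at least 50% at 8 µM in the primary screen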
Target sequence (O15151 whole entry, looked up): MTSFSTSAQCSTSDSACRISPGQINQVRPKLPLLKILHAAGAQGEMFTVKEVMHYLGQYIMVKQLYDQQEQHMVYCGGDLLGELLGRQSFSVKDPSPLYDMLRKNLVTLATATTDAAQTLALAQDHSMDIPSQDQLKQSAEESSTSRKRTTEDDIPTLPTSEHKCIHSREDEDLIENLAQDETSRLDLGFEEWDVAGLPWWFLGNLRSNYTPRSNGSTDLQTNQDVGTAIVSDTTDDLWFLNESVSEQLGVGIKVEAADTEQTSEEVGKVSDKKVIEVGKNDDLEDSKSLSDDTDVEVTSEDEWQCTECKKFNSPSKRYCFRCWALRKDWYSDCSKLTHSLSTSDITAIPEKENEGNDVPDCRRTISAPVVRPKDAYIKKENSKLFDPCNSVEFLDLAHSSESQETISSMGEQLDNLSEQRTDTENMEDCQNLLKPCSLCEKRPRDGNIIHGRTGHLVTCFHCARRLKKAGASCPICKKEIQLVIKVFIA
Target sequence (Q00987 whole entry, looked up): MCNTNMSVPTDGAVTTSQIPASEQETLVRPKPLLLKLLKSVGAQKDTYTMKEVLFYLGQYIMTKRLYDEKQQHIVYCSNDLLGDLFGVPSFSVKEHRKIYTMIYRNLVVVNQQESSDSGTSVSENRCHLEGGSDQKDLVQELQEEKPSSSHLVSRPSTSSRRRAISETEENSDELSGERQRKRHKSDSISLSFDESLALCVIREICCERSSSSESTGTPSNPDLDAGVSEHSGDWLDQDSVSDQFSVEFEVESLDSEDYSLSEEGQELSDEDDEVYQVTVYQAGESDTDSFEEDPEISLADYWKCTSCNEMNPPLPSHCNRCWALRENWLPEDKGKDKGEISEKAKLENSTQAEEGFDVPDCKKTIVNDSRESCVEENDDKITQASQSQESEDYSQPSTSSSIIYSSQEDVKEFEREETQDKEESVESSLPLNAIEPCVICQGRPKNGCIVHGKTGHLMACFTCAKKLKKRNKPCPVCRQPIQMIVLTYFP
aSyn 5UTR inh: MLPCN primary screen, SNCA 5' untranslated region; 0.82% of 300,000 active; AID 1813, 2009; inhibition, % (tested at 7.5 µM); alpha-synuclein 5'UTR reporter, inhibitor activity; in the data active = inhibition above about 60%;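 note: H4 neuroglioblastoma cells stably carrying SNCA 5'UTR luciferase fusion; 0% = DMSO wells and 100% = positive control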
697 NFkB inh: inhibitors of PMA/ionomycin-induced NF-kB reporter, 697 cells, primary screen, B-cell NF-kB inhibitor project, cell-based, luminescence, uHTS. 697 B-cell NF-kB luciferase reporter, 16 h. inhibition, % at 4 µM. 0.33% of 330,000 active; in the data active = inhibition above about 35%
VIM-2 inh: VIM-2 metallo-beta-lactamase inhibitors, primary screen, biochemical, epi-absorbance readout, Pseudomonas aeruginosa enzyme | purified VIM-2, nitrocefin hydrolysis, epi-absorbance fluorescence | inhibition, % at 5.6 µM | 0.89% of 290,000 active | AID 1527, 2009;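 active = inhibition above the mean of all tested compounds plus 3 SD, cutoff set per screening run, cut at about 7.5% in these data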;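 note: red hydrolysis product quenches plate fluorescence so inhibitors raise well fluorescence; 0% = enzyme with DMSO and 100% = DMSO without enzyme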
IMP-1 inhibitor: IMP-1 metallo-beta-lactamase inhibitors, primary screen, biochemical, epi-absorbance readout, Pseudomonas aeruginosa enzyme. 0.45% of 290,000 active. metallo-beta-lactamase IMP-1 (Pseudomonas aeruginosa). AID 1556, 2009. inhibition, % at 5.6 µM. purified IMP-1, nitrocefin hydrolysis, epi-absorbance fluorescence;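 active = inhibition above the mean plus 3 SD of all compounds in the same screening run, cut at about 4.5% in these data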;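 note: 0% = IMP-1 with DMSO and 100% = DMSO wells lacking enzyme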
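assay system = purified recombinant IMP-1 metallo-beta-lactamase enzyme | schedule = 15 min preincubation plus 25 min reaction at 25 °C | signal = Epi-absorbance fluorescence, 480 nm excitation, 530 nm emission | read-out basis = percent inhibition from optical density relative to buffer-blank wells | controls = IMP-1 with DMSO as 0%, enzyme-free DMSO as 100%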
Jurkat NFkB inh: inhibitors of induced NF-kB luciferase reporter, primary screen, TCR NF-kB activation inhibitor project, cell-based, luminescence, uHTS. Jurkat, PMA/ionomycin-induced NF-kB luciferase reporter. AID 435003, 2010. inhibition, % at 4 µM. 0.53% of 330,000 active; in the data active = inhibition above about 50%
Mdm2-MdmX conf: Mdm2-MdmX complex disruptors, retested hits, confirmation, luminescence, single concentration. shares compounds with Mdm2 MdmX PPI. Mdm2-MdmX binding, luminescent assay. inhibition, % at 8 µM. 55% of 10,000 active. AID 489028, 2010; in the data active = inhibition above about 40%
FLuc counter: full-length luciferase signal inhibition, confirmation, counter-screen for Mdm2/MdmX interaction inhibitor project, cell-based, single concentration, SaOS-2; shares compounds with Mdm2 MdmX PPI; SaOS-2 full-length luciferase counterscreen, luminescence; inhibition, % at 8 µM; 77% of 6,200 active; AID 504607, 2011;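 active = mean inhibition at 8 µM reaching about 37%, which flags the compound as non-specific, limit read from the data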;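 note: p53-null SaOS-2 cells with luciferase driven by a doxycycline-inducible promoter; compound on cells about two nights before reading with doxycycline added after day one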
Numbers without * were called inactive; · = no result shown; ! = not active in a repeat. A selection: hits, their analogues and other compounds. The true share with any hit is near 4.7%.

SMILES	Mdm2 MdmX PPI	aSyn 5UTR inh	697 NFkB inh	VIM-2 inh	IMP-1 inhibitor	Jurkat NFkB inh	Mdm2-MdmX conf	FLuc counter
Nc1nc(CCl)nc(Nc2cccc3ccccc23)n1	97*	-18	5	-2	-2	49	98*	61*
Cc1ccccc1NC(=O)C(NC1CCCCC1)C(C)C (configuration not stated)	-13	-9	-7	-4	-2	-5	·	·
CC(C)CC1Nc2ncnc(N3CCN(c4ccccc4)CC3)c2N(Cc2ccc(Cl)cc2)C1=O (configuration not stated)	27	32	9	·	·	-15	·	·
C/C(=N\Nc1cc(C)nc(-c2ccccc2O)n1)c1ccccc1O	89*	-38	14	-6	-5	-9	82*	41*
C=C[C@H](Cc1ccccc1)N(Cc1ccccc1)S(=O)(=O)N(Cc1ccccc1)[C@H](C=C)Cc1ccccc1	90*	·	2	·	·	-24	63*	86*
CC(C)Cn1c(N)c(C(=O)COC(=O)c2cc(-c3ccccc3)nc3ccccc23)c(=O)n(C)c1=O	28	14	-37	-2	-1	2	·	·
CCN(CC)c1ccc(NC(=O)CCCCCN2C(=O)c3ccccc3C2=O)cc1	17	-4	6	-3	-4	1	·	·
COc1ccccc1-n1c(-c2ccccc2)c[n+]2c1CCc1ccccc1-2	61*	6	4	-3	-1	33	48*!	52*!
CCOC(=O)c1c(NC(=O)CSc2nc3ccc(C)cc3[nH]2)sc2c1CC(C)(C)NC2(C)C	75*	-2	-25	·	·	10	48*	69*
CCN1C(=O)[C@H]2[C@@H](c3ccc(-c4ccc(Cl)c(Cl)c4)c(OC)c3)N[C@@](Cc3ccccc3)(C(=O)OC)[C@H]2C1=O	62*	33	10	·	·	30	47*	46*
Cc1ccccc1N(Cc1cc(=O)[nH]c2ccccc12)C(=O)CCl	96*	-38	-53	-1	0	-15	73*	58*
CCN(CC)CCOC(=O)c1ccc(N/C=C(/C#N)c2nc(-c3cccc(OC)c3)cs2)cc1	61*	24	-24	-2	-4	-2	9	·
COC(=O)C(=NNc1c(C)n(C)n(-c2ccccc2)c1=O)C(=O)OC	-27	8	-10	-2	-3	-3	·	·
COc1ccc(-c2cn(-c3ccc(OC)cc3)c3[n+]2-c2ccccc2CC3)cc1	57*	0	27	1	-1	40	37	·
Fc1ccc(C2c3[nH]c4ccccc4c3CCN2Cc2cccn2-c2ncccn2)cc1 (configuration not stated)	78*	57	6	-1	-1	13	62*	61*
COc1ccc(OC(=O)C(C)N2C(=O)c3ccccc3C2=O)cc1 (configuration not stated)	15	23	1	0	-4	-2	·	·
O=C(Cn1ncc(Cl)c(Cl)c1=O)NC1CCCCC1	100*	·	-17	·	·	11	76*	56*
CCN1CCCC1CNC(=O)CSc1cc(=O)n(CC)c2ccccc12 (configuration not stated)	16	5	13	1	-2	-3	·	·
CCc1ccccc1NC(=S)N(CCN(C)C)Cc1cccs1	23	-14	-14	-1	-4	9	·	·
O=S1(=O)[C@H]2C[C@H](CO)O[C@@]2(CO)CN1Cc1ccc(-c2cccc(Cl)c2)cc1	5	·	2	·	·	·	·	·
COc1cc2sc(-c3ccccc3OC)c(-c3ccc(OCCN4CCOCC4)cc3)c2cc1OC	61*	·	4	·	·	·	9	·
N/C(=N\OC(=O)c1cnn(-c2ccccc2)c1C(F)(F)F)c1cc(C(F)(F)F)cc(C(F)(F)F)c1	52*	8	-17	-4	-3	-13	19	·
Nc1nc(SCC(=O)N2CCCc3ccccc32)n[nH]1	19	·	3	·	·	14	·	·
Cc1ccc(C(=O)N/N=C/c2c(O)ccc3ccccc23)cn1	75*	62*	17	-1	-2	31	82*	27
Cc1cc(SCC(=O)NN)c2cc(Br)ccc2n1	45	3	-18	0	0	-5	·	·
SMILES	Mdm2 MdmX PPI	aSyn 5UTR inh	697 NFkB inh	VIM-2 inh	IMP-1 inhibitor	Jurkat NFkB inh	Mdm2-MdmX conf	FLuc counter
Cc1nn(-c2nc3ccccc3s2)c(N)c1-c1ccc(Cl)cc1	-64	-203	-77	0	-2	-60	·	·
CCc1nc(N=C(N)N)nc2ccccc12	59*	-12	-22	3	-3	-4	15	·
COc1ccc(/C=C/c2ccc3c(Br)ccc(O)c3n2)cc1	36	-151	-63	-4	-4	-37	·	·
COc1cc(OC)c(NC2=CC(=O)C(=O)c3ccccc32)cc1Cl	70*	107*	-23	-4	-4	32	66*	46*
COc1ccc(CN2CCN(S(=O)(=O)c3ccc(NC(C)=O)cc3)CC2)c(OC)c1OC	6	11	7	0	-1	-7	·	·
Oc1nc(Nc2cccc(Cl)c2)sc1/C=C1\C=Nc2ccccc21	0	-60	11	-2	-4	14	·	·
COc1ccc(-c2c([C@H]3[C@H]4C=CC[C@@H](C)[C@@H]4C(=O)N3Cc3ccccc3)ccc3ccccc23)cc1	69*	39	24	·	·	27	16	·
CC1CCN(C(=O)CN2C(=O)c3ccccc3S2(=O)=O)CC1	54*	-10	6	-2	-3	1	37	·
c1ccc(Nc2nc(N3CCCC3)nc(N3CCOCC3)n2)cc1	20	15	17	·	·	5	·	·
Cc1nc(Cl)cc(N/N=C/c2ccc(O)cc2O)n1	32	-58	-33	-3	-5	-14	·	·
COc1cccc(NC(=O)c2c(C)nn(-c3ccccc3)c2Cl)c1	-30	-137	-37	-3	-2	-8	·	·
CSc1nc2sc(-c3ccccc3)cc2c(=O)n1N	68*	-74	-107	0	-3	-129	40*	164*
CC(C)Oc1ccc(/C=N/NC(=O)c2ccc(N(Cc3ccccc3)S(C)(=O)=O)cc2)cc1	-11	-4	-24	0	0	7	·	·
